Source: ChEMBL document CHEMBL5032515, “Dual Role of Phenyl Amides from Hempseed on BACE 1, PPARγ, and PGC-1α in N2a-APP Cells” (J Nat Prod, 2021)
The source made the active and inactive calls. The calls are words filed in the database; no cut-off is given here.

Experiments:
N2a [1] = experiment: Cytotoxicity against mouse N2a-APP cells assessed as cell viability at 0.03 to 0.08 uM measured after 24 hrs by MTT assay; conditions: dose 0.03-0.08 µM
[2] = Permeability of compound assessed as retention time by PAMPA-BBB assay; assay type: ADME
Outline: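 Qualitative PAMPA-BBB. The donor solution was 200 μg/mL (final) in 0.01 M PBS pH 7.4, made from a stock in 50% EtOH. The filter was coated with brain polar lipid plus cholesterol in n-dodecane, and the acceptor held PBS. Plates were incubated 4 h at 37 °C. Donor and acceptor solutions were analysed by UHPLC-UV (200–400 nm) in triplicate, and compounds were identified by retention time.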

N2a [3] = experiment: Cytotoxicity against mouse N2a-APP cells assessed as cell viability at 0.03 to 0.08 uM measured after 24 hrs by MTT assay; assay type: functional, cell-based; conditions: dose 0.03-0.08 µM
Outline: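 N2a-APP cells were seeded at 1 × 10^4 cells/well and exposed for 24 h to 0.03–0.08 μM, with medium-alone controls. MTT (1 mg/mL) was added for 2 h at 37 °C and the formazan was dissolved in DMSO. Absorbance was read at 570 nm, corrected at 650 nm. Survival is given as % of untreated cells; mean ± SD, one-way ANOVA.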

N2a [4] = experiment: Antialzheimer activity in mouse N2a-APP cells assessed as effect on […] expression at 0.03 to 0.08 uM measured after 24 to 48 hrs by RT-qPCR method; assay type: functional, cell-based; conditions: dose 0.03-0.08 µM, time 24-48 hrs
Outline: (§1)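 Mutant APP-overexpressing N2a cells were grown in DMEM with 10% FBS and L-glutamine at 37 °C in 5% CO2. They were seeded in six-well plates at 5 × 10^5/mL (24 h) or 5 × 10^5/2 mL (48 h) and treated at 0.03–0.08 μM. Controls were pioglitazone 14 μM and medium alone. SYBR green qPCR used 20 ng cDNA, GAPDH/18S references and triplicate reactions; 2^−ΔΔCt; mean ± SD, n = 3.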

N2a [5] = experiment: Antialzheimer activity in mouse N2a-APP cells assessed as up-regulation of PGC-1alpha expression at 0.03 to 0.08 uM measured after 24 to 48 hrs by RT-qPCR method; assay type: functional, cell-based; conditions: dose 0.03-0.08 µM, time 24-48 hrs
Outline: as §1

N2a [6] = experiment: Antialzheimer activity in mouse N2a-APP cells assessed as increase of […] expression at 0.03 to 0.08 uM measured after 48 hrs by RT-qPCR method; assay type: functional, cell-based; conditions: dose 0.03-0.08 µM
Outline: as §1

N2a [7] = experiment: Antialzheimer activity in mouse N2a-APP cells assessed as increase of […] expression at 0.03 to 0.08 uM measured after 24 hrs by RT-qPCR method; assay type: functional, cell-based; conditions: dose 0.03-0.08 µM
Outline: as §1

N2a [8] = experiment: Antialzheimer activity in mouse N2a-APP cells assessed as reduction of BACE-1 expression at 0.03 to 0.08 uM measured after 24 hrs by RT-qPCR method; assay type: functional, cell-based; conditions: dose 0.03-0.08 µM
Outline: as §1

N2a [9] = experiment: Antialzheimer activity in mouse N2a-APP cells assessed as reduction of BACE-1 expression at 0.03 to 0.08 uM measured after 48 hrs by RT-qPCR method; assay type: functional, cell-based; conditions: dose 0.03-0.08 µM
Outline: as §1

Retention_time [2] [min] | Compound | Activity (N2a [1]) | Activity (N2a [3]) | Activity (N2a [4]) | Activity (N2a [5]) | Activity (N2a [6]) | Activity (N2a [7]) | Activity (N2a [8]) | Activity (N2a [9])
27.32 | O=C(/C=C/c1ccc(O)cc1)NCCc1ccc(O)cc1 [N-P-COUMAROYL TYRAMINE] | inactive | inactive | inactive | – | – | – | – | –
28.42 | COc1cc(/C=C/C(=O)NCCc2ccc(O)cc2)ccc1O [N-TRANS-FERULOYL TYRAMINE] | – | – | – | – | – | – | – | –
24.08 | O=C(/C=C/c1ccc(O)c(O)c1)NCCc1ccc(O)cc1 | inactive | inactive | – | Active | Active | Active | Active | Active
28.07 | O=C(NCCc1ccc(O)cc1)c1cc2cc(O)c(O)cc2c(-c2ccc(O)c(O)c2)c1C(=O)NCCc1ccc(O)cc1 | – | – | – | – | – | – | – | –
